Screening results as filed in PubChem.
LYPLA2 inh = LYPLA2 inhibitors, primary screen, counter-screen for PME1 inhibitor project, biochemical, fluorescence polarization, FP-Rh probe ABPP; Acyl-protein thioesterase 2 (Homo sapiens), O95372; recombinant LYPLA2; inhibition, % at 5.9 µM; 0.38% of 320,000 active; AID 2177, 2009;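 active means inhibition above the screen-wide mean plus 3 SD, limit set per campaign, cut at about 26% in these data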;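 further: 0% = LYPLA2 with DMSO and 100% = wells lacking LYPLA2 enzyme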
Target sequence (O95372 whole entry, looked up): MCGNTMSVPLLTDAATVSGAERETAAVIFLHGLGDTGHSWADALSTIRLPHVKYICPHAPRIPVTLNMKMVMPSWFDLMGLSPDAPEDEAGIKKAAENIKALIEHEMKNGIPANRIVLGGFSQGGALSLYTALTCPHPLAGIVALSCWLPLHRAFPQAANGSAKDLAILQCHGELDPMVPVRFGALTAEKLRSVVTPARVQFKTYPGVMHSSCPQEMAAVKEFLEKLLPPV
PREPL inhibitor = PREPL enzyme inhibitors, primary screen, biochemical, fluorescence polarization; inhibition, % at 5.96 µM; recombinant PREPL, fluorescence polarization activity-based probe; Prolyl endopeptidase-like (Homo sapiens), Q4J6C6; 0.68% of 320,000 active; AID 2751, 2010; in the data active means inhibition above about 43%;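 further: 0% = enzyme with DMSO and 100% = wells lacking enzyme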
procasp3 activ = activators of human procaspase-3 D3A mutant, primary screen, biochemical, absorbance, PC-3 D3A mutant, single concentration | recombinant procaspase-3 D3A, Ac-DEVD-pNA absorbance 405 nm | activation, % at 8.5 µM | 0.11% of 330,000 active;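 active means activation above the mean of all tested compounds plus 3 SD, cut at about 21% in these data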;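 further: 0% = DMSO alone and 100% = DMSO wells spiked with extra 5 µM PC-3 D3A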
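Evaluation: percent activation relative to control range; Material: Procaspase-3 D3A mutant, all three cleavage aspartates alanine; Compound: single dose, 8.5 µM nominal compound, 0.8% DMSO; Replication: one well per compound; Signal: absorbance at 405 nm, 0 and 120 min; Schedule: 1 h preincubation plus 2 h reaction at 25 °C.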
LYPLA1 inh = LYPLA1 inhibitors, primary screen, counter-screen for PME1 inhibitor project, biochemical, fluorescence polarization, FP-Rh probe ABPP. recombinant LYPLA1. inhibition, % at 5.9 µM. 0.16% of 320,000 active;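 active means inhibition above the mean of all tested compounds plus 3 SD, set per campaign, cut at about 14% in these data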;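 further: inhibitors block serine hydrolase probe labeling of LYPLA1 so polarization falls; 0% = enzyme with DMSO and 100% = wells lacking LYPLA1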
Target sequence (O75608 whole entry, looked up): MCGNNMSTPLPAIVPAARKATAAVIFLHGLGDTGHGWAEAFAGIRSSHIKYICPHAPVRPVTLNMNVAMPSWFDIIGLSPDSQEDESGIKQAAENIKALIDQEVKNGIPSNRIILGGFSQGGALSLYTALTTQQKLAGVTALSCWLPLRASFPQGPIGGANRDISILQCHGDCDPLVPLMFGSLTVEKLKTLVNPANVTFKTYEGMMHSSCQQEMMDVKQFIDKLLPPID
proCasp7 act = procaspase-7 activators, primary screen, counter-screen for procaspase-3 activator project, biochemical, absorbance, HTS, human; Caspase-7 (Homo sapiens), P55210; recombinant procaspase-7, Ac-DEVD-pNA absorbance 405 nm; D23A/D198A/D206A triple mutant, cannot self-cleave; scale: DMSO 0, 5 µM enzyme 100; activation, % at 8.5 µM; 0.093% of 330,000 active;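 active means percent activation above the screen-wide mean plus 3 SD, cut at about 25% in these data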
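Assay system: Uncleavable procaspase-7 mutant enzyme; Input: 2 µM procaspase-7 mutant as dispensed; Also added: DEVD-pNA substrate; Medium: Zinc-free HEPES pH 7.4 with 300 mM NaCl, 0.01% Triton X-100; Timing: 1 h compound preincubation, 2 h substrate cleavage, 25 °C; Measured by: Epi-absorbance of released pNA at 405 nm, two timepoints.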
LYPLA2 conf = LYPLA2 inhibitors, retest, confirmation, counter-screen for PME1 inhibitor project, biochemical, fluorescence polarization, FP-Rh probe ABPP; shares compounds with LYPLA2 inh; recombinant LYPLA2; inhibition, % at 5.9 µM; 72% of 1,100 active; AID 2232, 2010;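 active means mean inhibition across replicates above the hit cutoff set in the primary screen, cut at about 26% in these data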;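 further: blocked labeling of the enzyme by serine hydrolase FP-Rh probe lowers polarization; 0% = enzyme with DMSO and 100% = wells lacking LYPLA2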
LYPLA2 ABPP = LYPLA2 inhibitors in proteome, late-stage follow-up, gel-based competitive ABPP, fluorescence, assay provider; 30% of 150 active; shares compounds with LYPLA2 inh; rhLYPLA2 in mouse brain proteome, gel ABPP FP-Rh; inhibition, % at 20 µM;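 active means inhibition of LYPLA2 enzyme probe labeling above about 50%, limit read from the data; inactive means inhibition below that limit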;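 further: loss of FP-Rh probe labeling of the LYPLA2 gel band measured as band density; 0% = DMSO only control band and 100% = blank gel background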
An asterisk follows results filed as active; / = no result given. This is a sample that favours compounds with a hit; in the whole collection about 1.1% have one here.

SMILES | LYPLA2 inh | PREPL inhibitor | procasp3 activ | LYPLA1 inh | proCasp7 act | LYPLA2 conf | others
O=C(C1=C[C@H](c2ccc3c(c2)OCO3)C[C@H](OCCCCO)O1)N1CCN(Cc2ccc3c(c2)OCO3)CC1 | 8 | 26 | -2 | -2 | 5 | /
COc1ccc(C(=O)NC(=S)Nc2ccc(CN3CCOCC3)cc2)cc1OC | 12 | 13 | -5 | 4 | 2 | /
CSc1ccc(C(=O)C2CCCN(C(=O)c3cc4cc(F)ccc4[nH]3)C2)cc1 (stereo not drawn) | 36* | -13 | -6 | 13 | 16 | 41*
O=C(c1cccc(C(=O)N2CCN(c3ncccn3)CC2)c1)N1CCN(c2ncccn2)CC1 | 0 | 20 | -7 | -1 | 2 | /
CCCCCCOc1ccc(OC(=O)c2ccncc2)cc1 | 47* | -4 | -4 | 8 | 6 | 56*
CCOC(=O)c1ccccc1-n1c(C)cc(C2N=C(N)Nc3nc4ccccc4n32)c1C (stereo not drawn) | 71* | -9 | -5 | 9 | 5 | 77*
CCC1CCCCN1CCCNC(=O)CN1C(=O)COc2ccc(S(=O)(=O)N3CCC(C)CC3)cc21 (stereo not drawn) | 0 | 4 | -2 | 0 | 1 | /
N#C/C(=C/c1ccc(N2CCCC2)c([N+](=O)[O-])c1)c1nc2ccccc2[nH]1 | 7 | 14 | -3 | 3 | 2 | /
O=[N+]([O-])c1ccc(N2CCCCC2)cn1 | -2 | -1 | -4 | -4 | -7 | /
O=C1CCCC(=NNC(=O)c2ccc(CN3c4cccc5cccc(c45)S3(=O)=O)cc2)C1 | / | / | / | / | / | / | LYPLA2 ABPP=44
O=C(COc1ccc([N+](=O)[O-])cc1)Nc1ccc2c(c1)nc1n2CCOC1 | -4 | 15 | 0 | 1 | 7 | /
COC(=O)N/N=C/c1cn(CCOc2ccc(OC)cc2)c2ccccc12 | 13 | 23 | 5 | -2 | 2 | /
N#C/C(=C(/O)C(Cl)(Cl)Cl)c1nc2ccccc2[nH]1 | 3 | -7 | 2 | -1 | -9 | /
COc1cccc(OCC(O)CN2CCC(CN3C(=O)c4cccc5cccc(c45)C3=O)CC2)c1 (stereo not drawn) | 39* | 6 | -7 | 9 | 18 | 51* | LYPLA2 ABPP=12
CC(OC(=O)COc1ccc(C#N)cc1)C(=O)Nc1ccc(Cl)cn1 (stereo not drawn) | 2 | 1 | -1 | 1 | 9 | /
Cc1ccc(C(=O)Nc2cccc(C(=O)NC3CCCCC3)c2)cc1 | 30* | 20 | 8 | -2 | 7 | 31*
CCCCCC(=O)Nc1sc(C)c(C)c1C#N | 0 | 7 | 4 | 1 | -13 | /
Cc1c([N+](=O)[O-])cc(C(=O)Nc2ccc(Cc3ccncc3)cc2)cc1[N+](=O)[O-] | 29* | 3 | -12 | 2 | 2 | 28*
Cc1nn(Cc2ccccc2)c2c1C(c1cccnc1)C(C#N)=C(N)O2 (stereo not drawn) | -5 | 0 | 4 | -2 | -5 | /
Cc1cc(Oc2cc(N)cc([N+](=O)[O-])c2)ccc1Cl | 42* | 28 | -2 | 5 | 2 | 39*
COc1ccc(N2CCN(C(=O)c3ccc(CSc4ccccc4)cc3)CC2)cc1 | 30* | 11 | -4 | 3 | 2 | 42*
O=c1oc2ccccc2cc1-c1nc(-c2cccs2)cs1 | -3 | 16 | 12 | -5 | -16 | /
O=C(COc1ccc2ccccc2c1)NCC(=O)N/N=C/c1ccco1 | 30* | 17 | 6 | 0 | -3 | -4
